Assay results published in article PMC9066168 (RSC Advances, 2019).
In brackets after ≈: the same amount, converted by molar mass. Marks after values point to notes of the source that are not given here.

How the values were obtained:
Assay type in all cases: cell-based
[1] = tested on: Candida albicans (MTCC 227); experiment: microbe, parasite or virus in culture; conditions: for diameter of the inhibition zone, C. albicans: 0.1 mL of 50 mg mL^-1 in DMSO per 8 mm well, 18-24 h, NA = no activity
[2] = tested on: methicillin resistant Staphylococcus aureus (MRSA); experiment: microbe, parasite or virus in culture; conditions: for diameter of the inhibition zone, MRSA: 0.1 mL of 50 mg mL^-1 in DMSO per 8 mm well, 18-24 h, NA = no activity
[3] = tested on: Staphylococcus aureus (MTCC 740); conditions: 0.1 mL of 50 mg mL^-1 in DMSO per 8 mm well, 18-24 h; NA = no activity
[4] = tested on: Staphylococcus epidermidis (MTCC 435); conditions: 0.1 mL of 50 mg mL^-1 in DMSO per 8 mm well, 18-24 h; NA = no activity
[5] = tested on: Enterococcus faecalis (MTCC 439); experiment: microbe, parasite or virus in culture
[6] = tested on: Shigella flexneri (MTCC 1457); experiment: microbe, parasite or virus in culture
[7] = tested on: methicillin resistant Staphylococcus aureus (MRSA); experiment: Minimum inhibitory concentration, agar dilution method; conditions: 24 h, read-out: Minimum inhibitory concentration, MRSA
Outline: (§1)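 Bacteria were grown from a loopful in broth at 37 °C for 4 h and adjusted to McFarland turbidity, about (1 to 2) × 10^8 CFU per mL. Test compound in DMSO was mixed into Muller Hinton agar over 0.001–2 mg mL−1. Plates were swab-inoculated with 0.1 mL culture and held at 37 °C for 24 h. MIC was the lowest concentration preventing visible growth, with DMSO as control.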

[8] = tested on: Staphylococcus aureus (MTCC 740); experiment: Minimum inhibitory concentration, agar dilution method; conditions: MTCC740, 24 h, read-out: Minimum inhibitory concentration, S. Aureus
[9] = tested on: Staphylococcus epidermidis (MTCC 435); experiment: as above; conditions: MTCC435, 24 h, read-out: Minimum inhibitory concentration, S. epidermidis
[10] = tested on: Enterococcus faecalis (MTCC 439); experiment: as above; conditions: MTCC439, 24 h, read-out: Minimum inhibitory concentration, E. faecalis
[11] = tested on: Shigella flexneri (MTCC 1457); experiment: Minimum inhibitory concentration, agar dilution method
Outline: as §1

[12] = tested on: human osteosarcoma cell line MG63; experiment: Antitumor MTT assay
[13] = tested on: Candida albicans (MTCC 227); experiment: Minimum inhibitory concentration, agar dilution method; conditions: Muller Hinton agar, 25 °C, 24 h
[14] = 0.1 mL of 50 mg mL^-1 in DMSO per 8 mm well, 18-24 h, NA = no activity

## C[C@@H]1[C@H](O)[C@@H](C)/C=C/C=C/C=C/C=C/C=C/C=C/C=C/[C@H](O[C@@H]2O[C@H](C)[C@@H](O)[C@H](N)[C@@H]2O)C[C@@H]2O[C@](O)(C[C@@H](O)C[C@@H](O)[C@H](O)CC[C@@H](O)C[C@@H](O)CC(=O)O[C@H]1C)C[C@H](O)[C@H]2C(=O)O [Amphotericin B]
[1]
  diameter of the inhibition zone, C. albicans: 34 ^d mm
[1]; Candida albicans, MTCC227, read-out: diameter of the inhibition zone, C. albicans
  zone of inhibition at 50 µg/mL: 34 mm

## S=c1[nH]c2ccccc2[nH]1 [BzimSH, benz-imidazoline-2-thione]
[1]
  diameter of the inhibition zone, C. albicans: 13 mm

## CNC(C)C1CCC(N)C(OC2C(N)CC(N)C(OC3OCC(C)(O)C(NC)C3O)C2O)O1 (stereo not drawn) [Gentamicin, reference compound]
[2]
  diameter of the inhibition zone, MRSA: 33 ^d mm
[2]; Staphylococcus aureus, MRSA, read-out: diameter of the inhibition zone, MRSA
  zone of inhibition at 50 µg/mL: 33 mm
[3]
  diameter of the inhibition zone, S. aureus: 26 ^d mm
[4]
  diameter of the inhibition zone, S. epidermidis: 25 ^d mm
[5]; [14]
  diameter of the inhibition zone, E. faecalis: 27 ^d mm
[5]; Enterococcus faecalis, MTCC439, read-out: diameter of the inhibition zone, E. faecalis
  zone of inhibition at 50 µg/mL: 27 mm
[6]; [14]
  diameter of the inhibition zone, S. flexneri: 34.5 ^d mm
[6]; Shigella flexneri, MTCC1457, read-out: diameter of the inhibition zone, S. flexneri
  zone of inhibition at 50 µg/mL: 34.5 mm
[7]
  MIC: 10 µg/mL (≈ 20.9 µM)
[8]
  MIC: 0.5 µg/mL (≈ 1.05 µM)
[9]
  MIC: 30 µg/mL (≈ 62.8 µM)
[10]
  MIC: 30 µg/mL (≈ 62.8 µM)
[11]; Muller Hinton agar, 37 °C, 24 h
  Minimum inhibitory concentration, S. flexneri: 5 µg/mL (≈ 10.5 µM)
[11]; Shigella flexneri, MTCC1457, 24 h, read-out: Minimum inhibitory concentration, S. flexneri, Muller Hinton agar, 37 °C, 24 h
  MIC: 7 µg/mL (≈ 14.7 µM)

## c1ccc(P(c2ccccc2)c2ccccc2)cc1 [PPh3, triphenylphosphine, reference compound]
[12]; Homo sapiens, MG-63, 24 h
  IC50: > 100 µM

## S=c1cccc[nH]1 [PySH, pyridine-2-thione, reference compound]
[12]; Homo sapiens, MG-63, 24 h
  IC50: 29.7 µM

## O=c1cc[nH]c(=S)[nH]1 [tucH2, 2-thiouracil, reference compound]
[4]
  diameter of the inhibition zone, S. epidermidis: inactive
[12]; Homo sapiens, MG-63, 24 h
  IC50: 44.3 µM

## [Ag2(purSH2)2(dppm)2](NO3)2·2H2O [Complex 5]
[3]
  diameter of the inhibition zone, S. aureus: 12 mm
[4]
  diameter of the inhibition zone, S. epidermidis: 12 mm
[1]
  diameter of the inhibition zone, C. albicans: 17 mm
[13]
  Minimum inhibitory concentration, C. albicans: 50 µg/mL
[12]; MG63 cells, 24 h exposure, MTT, 570 nm
  IC50: 7.62 µM

## purine-6-thione [purSH2, reference compound]
[2]
  diameter of the inhibition zone, MRSA: 18 mm
[3]
  diameter of the inhibition zone, S. aureus: 13 mm
[4]
  diameter of the inhibition zone, S. epidermidis: inactive
[1]
  diameter of the inhibition zone, C. albicans: inactive
